Calb biofilm kill: clotrimazole potentiators killing C. albicans biofilm, primary screen, 4-compound mixtures | C. albicans biofilm persisters + clotrimazole, fluorescence viability; primary screen in compound mixtures of four per well | inhibition, % at 7.6 µM | 120,000 tested, 0.02% active | AID 1242, 2008;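 active = inhibition above 30.3% in the primary screen of four-compound pools, then above 30% when the compound was retested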;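 also: compounds exposed to preformed 24 h biofilms for 48 h; 0% = untreated biofilm control and 100% = clotrimazole plus chlorhexidine kill blank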
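Assay system: C. albicans biofilms / Medium: RPMI/MOPS medium, pH 7.0 / Schedule: biofilm formation 24 h, compound exposure 48 h, 37 °C / Measured by: Alamar Blue fluorescence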
ROMK mod: ROMK potassium channel modulators, primary screen, cell-based, thallium flux, MLSMR library | ATP-sensitive inward rectifier potassium channel 1 (Homo sapiens), P48048 | Tet-inducible ROMK, thallium flux fluorescence; actives lie on both sides | B-score at 10 µM | 130,000 tested, 2% active | AID 1918, 2009;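 active = signal ratio slope over the read window, or its plate-corrected B-score, at least 3 SD from the plate mean, either direction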;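 also: B-score of the F/F0 ratio slope over 7 to 12 s after thallium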
Target sequence (P48048 whole entry, looked up): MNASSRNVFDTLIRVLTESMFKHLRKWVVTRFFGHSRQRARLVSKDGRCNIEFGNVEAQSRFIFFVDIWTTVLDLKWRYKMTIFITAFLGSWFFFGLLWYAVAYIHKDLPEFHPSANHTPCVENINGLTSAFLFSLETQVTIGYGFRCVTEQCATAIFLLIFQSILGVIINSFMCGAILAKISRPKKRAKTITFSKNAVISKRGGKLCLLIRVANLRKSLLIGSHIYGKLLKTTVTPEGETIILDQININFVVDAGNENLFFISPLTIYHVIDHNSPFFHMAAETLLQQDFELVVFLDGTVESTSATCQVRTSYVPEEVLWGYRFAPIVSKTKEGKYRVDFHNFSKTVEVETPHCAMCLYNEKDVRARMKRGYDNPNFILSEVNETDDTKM
Pf gametocyte: late stage P. falciparum gametocyte viability inhibitors, primary screen, ATP luminescence, HTS; P. falciparum stage V gametocytes, 24 h; inhibition, % at 10.9 µM; 150,000 tested, 0.065% active; AID 743093, 2013;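 active = inhibition above the mean plus 3 SD of compounds within the control limits, set per campaign, cut at about 38% in these data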;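 also: 0% = DMSO wells and 100% = medium only without gametocytes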
* = called active by the depositor. Shown is part of a subset that was picked to be rich in hits.

Results for CCCS(=O)(=O)c1c(S(=O)(=O)CCC)c2ccc(C(N)=O)cn2c1C(=O)OC ?
Calb biofilm kill: -1; ROMK mod: 0.2; Pf gametocyte: -3

Results for O=C(NC(=S)N(CCCCO)C1CCCCC1)c1sc2ccccc2c1Cl ?
ROMK mod: 3.1*

How did O=C1/C(=C/c2cccnc2)CCC/C1=C\c1cccnc1 do in these assays?
Calb biofilm kill: 7; ROMK mod: -4.6*; Pf gametocyte: 8

How did Cc1ccc2nc(N3C(=O)C(O)=C(C(=O)c4ccco4)C3c3cccs3)sc2c1 (stereo not drawn) do in these assays?
ROMK mod: -2.6*

How did O=C(NCC1CCCO1)C(=Cc1cccc([N+](=O)[O-])c1)C(=O)NCC1CCCO1 (stereo not drawn) do in these assays?
Calb biofilm kill: 8; ROMK mod: 0.051; Pf gametocyte: 19

What do the screens show for `COc1ccc(-n2ccnc2CN2CCCC(CO)(Cc3cccc(OC)c3)C2)cc1` (stereo not drawn)?
Calb biofilm kill: 6; ROMK mod: -1.6; Pf gametocyte: 11

How did N#Cc1c(-c2cccs2)nc(SCc2ccc(Cl)cc2)[nH]c1=O do in these assays?
Calb biofilm kill: 2; ROMK mod: 3.6*; Pf gametocyte: 7

Results for CC(C)(O)C#Cc1ccc(CN2CCN(C3CCCC3)C(CCO)C2)cc1 (stereo not drawn) ?
Calb biofilm kill: -7; ROMK mod: 0.57; Pf gametocyte: 21

How did C/C(=N\Nc1ccc([N+](=O)[O-])cc1)c1cccc(N)c1 do in these assays?
ROMK mod: -0.056; Pf gametocyte: 15

What do the screens show for `CN(C)c1ccc(C=C(c2nnnn2-c2ccccc2)c2nnnn2-c2ccccc2)cc1`?
Calb biofilm kill: 8; ROMK mod: -0.05; Pf gametocyte: -5

What do the screens show for `C=CCn1c(-c2cc(-c3ccccc3)sc2N)n[nH]c1=S`?
Calb biofilm kill: 8; Pf gametocyte: 9

What do the screens show for `CCC1C/C(=C\c2cccnc2)C(=O)/C(=C/c2cccnc2)C1` (stereo not drawn)?
Calb biofilm kill: 15; ROMK mod: -4.3*

Results for CN1CCN(CC(O)(c2ccc(Cl)cc2)c2ccc(Cl)cc2)CC1 ?
Calb biofilm kill: 19; ROMK mod: 0.42; Pf gametocyte: -6

Results for Cc1cccc(C)c1NC(=S)NC(=O)c1ccc(Br)o1 ?
Calb biofilm kill: 12; ROMK mod: 2.1*; Pf gametocyte: 18

Results for CCCCOc1ccc(Nc2cc(Cl)ccc2C(=O)O)cn1 ?
Calb biofilm kill: 15; ROMK mod: 3.1*

How did CCCOC(=O)c1c(NC(=O)C2C3C=CC(C3)C2C(=O)O)sc2c1CCC(C)C2 (stereo not drawn) do in these assays?
Calb biofilm kill: 9; ROMK mod: 3.5*; Pf gametocyte: 22

What do the screens show for `CCN(CC)S(=O)(=O)N1CCC(C(=O)NCc2ccco2)CC1`?
Calb biofilm kill: 12; ROMK mod: -0.41; Pf gametocyte: 17

What do the screens show for `O=C(/C=C/c1ccccc1Cl)c1ccccc(=O)c1O`?
Calb biofilm kill: 11; ROMK mod: -4.2*; Pf gametocyte: 5

Results for Cc1ccc(NC(=S)NNC(=O)c2nnn(-c3ccccc3)c2C)cc1 ?
Calb biofilm kill: 11; ROMK mod: -0.053; Pf gametocyte: 5

Results for COc1ccc(O)c(/C=N/n2c(-c3ccco3)csc2=Nc2cccnc2)c1 ?
Calb biofilm kill: 17; Pf gametocyte: 53*

How did O=C(CCSc1ccccc1)N1CCCC1 do in these assays?
Calb biofilm kill: 19; ROMK mod: 0.32

Results for COc1ccc(C2=NCCn3nc4ccccc4c32)cc1 ?
Pf gametocyte: 2

How did CCOC(=O)c1csc(NC(=O)c2cc(=O)c3ccccc3o2)n1 do in these assays?
Calb biofilm kill: 7; ROMK mod: 0.8

What do the screens show for `O=C(O)CCc1nn2c3ccccc3nc2n(Cc2ccccc2)c1=O`?
Calb biofilm kill: 13; ROMK mod: 1.7; Pf gametocyte: -13

What do the screens show for `Cc1ccccc1Cn1c(=O)n(C)c(=O)c2sccc21`?
Pf gametocyte: -32

Results for Cc1ccc(S(=O)(=O)CCC(=O)NCc2ccco2)cc1 ?
ROMK mod: 0.61; Pf gametocyte: -23

What do the screens show for `CC(C)(C)n1ncc2c(=O)n(CC(=O)NCc3ccccc3)cnc21`?
ROMK mod: 4.2*

What do the screens show for `Cn1ccnc1Sc1ccc(/C=N/NC(=O)c2ccccc2O)cc1[N+](=O)[O-]`?
Calb biofilm kill: 13; ROMK mod: 0.5; Pf gametocyte: -23

How did CC(=O)OCC(=O)NCC(=O)c1c[nH]c2ccccc12 do in these assays?
Calb biofilm kill: 7; ROMK mod: 0.0033

Results for Cc1cc(=O)oc(C)c1C(=O)OCC(=O)c1ccc(Cl)cc1 ?
Pf gametocyte: 9

Results for COc1ccc(NC(=O)CN2CCN(CC(=O)Nc3ccccc3Cl)CC2)cc1Cl ?
ROMK mod: -0.32; Pf gametocyte: -13

How did CC(C)c1ccc(OCC(O)CN2CCN(c3ccccc3)CC2)cc1 (stereo not drawn) do in these assays?
ROMK mod: -2.8*

What do the screens show for `CC1=NOC(=O)/C1=C/c1ccc(-c2ccc(Cl)cc2)o1`?
ROMK mod: -2.7*

How did CC(C)(CN1CCN(C(c2ccccc2)c2ccccc2)CC1)NS(=O)(=O)c1ccccc1 do in these assays?
Calb biofilm kill: 25; ROMK mod: 0.39; Pf gametocyte: 3

Results for CCOC(=O)/C(=N\O)C1=NC(C)(C)Cc2ccccc21 ?
Calb biofilm kill: 11; ROMK mod: -1.5; Pf gametocyte: -2

Results for COC(=O)c1ccccc1NC(=O)NCc1c(C)nn(C)c1C ?
Calb biofilm kill: 2; ROMK mod: 0.11; Pf gametocyte: -16

Results for OCC1(Cc2ccccc2)CCN(Cc2cnc(-c3ccc(Cl)cc3)nc2)CC1 ?
Calb biofilm kill: 18; ROMK mod: -0.048; Pf gametocyte: 42*

What do the screens show for `O=C(COC(=O)c1cccc(C(=O)OCC(=O)NCc2ccc(F)cc2)n1)NCc1ccc(F)cc1`?
Calb biofilm kill: 14; ROMK mod: 0.55; Pf gametocyte: -28

How did Cn1c(N=Nc2ccccc2)nc2ccccc21 do in these assays?
Calb biofilm kill: 20; ROMK mod: -0.33; Pf gametocyte: 6

How did COCCn1c(-c2ccco2)csc1=Nc1cccnc1 do in these assays?
ROMK mod: 0.033

How did CCCc1nnc(NC(=O)c2cn(CC)c3cc(N4CCN(C)CC4)c(F)cc3c2=O)s1 do in these assays?
Calb biofilm kill: 24; Pf gametocyte: 0

What do the screens show for `Cc1cn(Cc2ccccc2Cn2cc(C)c(=O)[nH]c2=O)c(=O)[nH]c1=O`?
Calb biofilm kill: 18; ROMK mod: 0.23; Pf gametocyte: -12

Results for COc1ccc(/C=C/C(=O)NC(=S)Nc2cc([N+](=O)[O-])ccc2O)cc1OC ?
Calb biofilm kill: -1; ROMK mod: 1.4; Pf gametocyte: 4

How did COCCOC(=O)C1=C(C)OC(N)=C(C#N)C1c1cc2cccc(C)c2nc1Cl (stereo not drawn) do in these assays?
Calb biofilm kill: -9; ROMK mod: 0.092; Pf gametocyte: -11

How did CC(C)/C=C1\CC/C(=C\c2cccnc2)C1=O do in these assays?
Calb biofilm kill: 10; ROMK mod: -0.71; Pf gametocyte: -16

How did N#CCCS(=O)(=O)c1nnnn1-c1ccccc1 do in these assays?
ROMK mod: -4.7*

What do the screens show for `CC(C)CNC(=S)NC(=O)c1ccc(F)cc1`?
Calb biofilm kill: 3; ROMK mod: -0.6; Pf gametocyte: 2

What do the screens show for `CCOC(=O)c1c(-c2ccccc2)nc2ccccn12`?
Pf gametocyte: 8

Bioassay records (PubChem BioAssay)
